Source: PubChem
This is a sample that favours compounds with a hit; in the whole collection about 4.6% have one here.
OX1R antag-1 – blocks the human orexin 1 receptor; 0.43% of 330,000 active; inhibition, % at 5 µM; CHO/OX1R cells, Fluo-8 calcium fluorescence, orexin A; O43613;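 active = inhibition above its plate's threshold, mean inhibition of all tested compounds on the plate plus 3 SD, cut at about 37% in these data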
TAAR1 agonist – human TAAR1 agonism. Q96RJ0. CHO RD-HGA16 TAAR1, Fluo-8 calcium fluorescence; vehicle wells 0%, saturating PEA agonist 100%. activation, % at 3 µM. 0.99% of 360,000 active. AID 624467;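 active = activation above the mean activation of all test compounds in the run plus 3 SD, cut at about 38% in these data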
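Test system: RD-HGA16 (CHO) cells co-expressing Gα16 and hTAAR1 / Benchmarks: DMSO vehicle as 0%, PEA at EC100 as 100% / Repeats: no replicates (n 1) / Measure: % activation from peak over basal fluorescence ratio, DMSO-to-PEA scaled / Timing: 17-24 h plating, Fluo-8 75 min 37 °C, 30 min RT / Technique: kinetic Fluo-8 calcium fluorescence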
OX1R antag-2 – blocks the human orexin 1 receptor; 1.8% of 330,000 active; OX1R-expressing cells, FRET antagonist read-out; inhibition, % at 6.6 µM; AID 485270; in the data active = inhibition mostly above about 38%, no sharp cut-off; inactive = mostly below about 40%
TAAR1 antagonist – antagonists of human TAAR1 | Q96RJ0 | CHO RD-HGA16 TAAR1, Fluo-8 calcium fluorescence, antagonist | inhibition, % at 3 µM | 1.5% of 360,000 active;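 active = inhibition above a per-plate cutoff, the mean inhibition of test compounds on that plate plus 3 SD, cut at about 49% in these data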
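Material: RD-HGA16 CHO cells with stable hTAAR1 and Gα16; Dosing: single nominal final test compound concentration of 3 µM; Schedule: seeding 17-24 h prior, 75-min 37 °C, 30-min RT dye loading; Detection: kinetic Fluo-8 calcium fluorescence measurement; Measure: % inhibition from peak post-agonist over basal fluorescence ratio; Benchmarks: vehicle and agonist controls.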
CHO parental Ca – signal in parental CHO cells, OX1R antagonist counter-screen; parental CHO-K1, ATP-induced calcium, Fluo-8 fluorescence; inhibition, % at 5.6 µM; 0.63% of 330,000 active;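 active = inhibition above that plate's mean sample inhibition plus 3 SD, cut at about 26% in these data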
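Material: Parental CHO cells | Reagent: ATP | Compound dosing: Single nominal dose of 5.6 µM per compound | Detection: Intracellular calcium via Fluo-8 no-wash fluorescent dye | Read-out: % inhibition of ATP-induced calcium mobilization | Benchmarks: Low control ATP plus DMSO, high control DMSO only | Replicates: Singlicate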
GPR7 antag – human neuropeptides B/W receptor 1 antagonism; AID 1861; 1.1% of 290,000 active; GPR7-expressing cells, fluorescence antagonist assay; inhibition, % at 4.4 µM; P48145; in the data active = inhibition above about 16%, passing the limit was not always enough;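 also: cells stimulated with the agonist NPW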
Target sequence (P48145 whole entry, looked up): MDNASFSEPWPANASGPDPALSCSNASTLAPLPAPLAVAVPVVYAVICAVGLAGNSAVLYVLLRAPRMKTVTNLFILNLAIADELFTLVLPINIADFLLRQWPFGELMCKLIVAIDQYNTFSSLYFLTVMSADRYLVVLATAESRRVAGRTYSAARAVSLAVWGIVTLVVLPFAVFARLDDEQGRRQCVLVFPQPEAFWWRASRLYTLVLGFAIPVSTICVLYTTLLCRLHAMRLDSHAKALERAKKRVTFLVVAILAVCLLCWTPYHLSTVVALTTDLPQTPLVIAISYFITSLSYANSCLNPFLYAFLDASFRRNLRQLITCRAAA
TAAR1 nonsel count – nonselective antagonism, TAAR1 counter-screen. counterscreen cell line, calcium fluorescence, antagonist mode. inhibition, % at 3 µM. shares compounds with TAAR1 antagonist. 77% of 2,400 active; in the data active = inhibition above about 22%;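 also: CHO-Ga16 host cells stimulated with ATP at an EC80 level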
TAAR1 ant conf – confirmation of human TAAR1 antagonists; shares compounds with TAAR1 antagonist; TAAR1-expressing cells, fluorescence antagonist read-out; inhibition, % at 3 µM; 40% of 2,400 active; AID 651785; in the data active = inhibition above about 49%;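 also: CHO-Ga16 host cells challenged with agonist PEA near its EC80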
Ga16 ag counter – nonselective Ga16 agonist in TAAR1 antagonist counter-screen. Ga16-expressing cells, calcium fluorescence, agonist counterscreen. AID 651953. shares compounds with TAAR1 antagonist. activation, % at 3 µM. 18% of 2,400 active; in the data active = activation above about 12%
TAAR1 ag counter – activates human TAAR1 in antagonist counter-screen | shares compounds with TAAR1 antagonist | hTAAR1 cell line, fluorescence activation, agonist mode | activation, % at 3 µM | 2% of 2,400 active | AID 651955; in the data active = activation above about 37%;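 also: CHO cells stably expressing TAAR1 with calcium dye readout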
Numbers stand for hits; n = inactive; x = no result shown.

SMILES | OX1R antag-1 | TAAR1 agonist | OX1R antag-2 | TAAR1 antagonist | CHO parental Ca | GPR7 antag | TAAR1 nonsel count | TAAR1 ant conf | Ga16 ag counter | TAAR1 ag counter
O=[N+]([O-])c1ccc(N/N=C/c2c[nH]c3ccccc23)cc1 | n | n | n | 89 | 47 | n | 36 | 63 | 18 | n
COc1ccc(C(=O)Cn2nnc(-c3ccccc3NC(=O)c3ccco3)n2)cc1 | n | n | n | 54.8 | n | n | n | n | n | n
COc1cc(SC)ccc1C(=O)Nc1ccccc1C#N | n | n | n | 50 | n | n | n | n | n | n
CCCCCC(=O)N1C[C@H](O)[C@@H](n2cc(C3CC3)nn2)C[C@@H]1c1ccc(OC)cc1 | x | n | x | n | x | x | x | x | x | x
Cc1nn(C)cc1CN(C)C(=O)c1cc(-c2ccccc2)nc2ccc(Br)cc12 | n | n | n | 65.5 | n | n | 36.8 | 53.8 | n | n
Cc1nn(-c2ccc(F)cc2)c(C)c1NS(=O)(=O)c1ccc(Cl)cc1 | n | n | n | n | n | n | x | x | x | x
O=C(Nc1nc(-c2ccccc2)c(C(=O)c2ccccc2)s1)c1ccc(S(=O)(=O)N2CCCC2)cc1 | n | n | n | n | n | n | x | x | x | x
O=C(Cc1ccc(Br)cc1)Nc1ccccc1Sc1ccccc1 | n | n | n | 58 | n | n | n | n | n | n
COc1ccc([C@H]2C[C@@H](O)[C@H](n3cc(C4CC4)nn3)CN2Cc2cccs2)cc1 | x | n | x | n | x | x | x | x | x | x
CCN(c1ccccc1)S(=O)(=O)c1ccc(NC(=S)NC(=O)c2ccc(Br)o2)cc1 | n | n | n | 64 | n | n | 33 | n | n | n
Cc1nnc(SCC(=O)NC2CC2)s1 | n | n | n | n | n | n | x | x | x | x
Cc1cc(NC(=O)c2ccc(C)c([N+](=O)[O-])c2)no1 | n | n | n | n | n | n | x | x | x | x
Cc1ccccc1C(=O)N1CCN(c2ccc(NC(=O)c3ccc4c(c3)OCCO4)cc2)CC1 | n | n | n | 76.5 | n | n | 43.4 | 56.2 | 16.9 | n
COc1cc(NC(=O)c2cc3ccccc3cc2OC)ccc1NC(=O)c1cccs1 | n | n | n | 85 | n | n | 23 | 51 | n | n
COc1ccc(-c2nc3cccc(C)n3c2NCC2CCCO2)cc1O (centres undefined) | n | n | n | 65.1 | n | n | 26.7 | n | n | n
CCOC(=O)c1c(C)[nH]c(C(=O)N/N=C/c2cccc(OC)c2)c1C | n | n | n | 55.0 | n | n | n | n | n | n
COc1ccc(CNn2c(-c3cccc(C)c3)nc3ccccc3c2=O)cc1OC | n | n | n | 59 | n | n | 24 | n | n | n
O=C(Nc1ccccc1N1CCOCC1)c1cc(-c2ccco2)nc2ccccc12 | n | n | n | 61.7 | n | n | 29.3 | 48.9 | n | n
O=C(Nc1ccc(Cc2ccncc2)cc1)c1ccc(N2CCOCC2)c([N+](=O)[O-])c1 | n | n | n | 95 | n | n | 33 | 52 | 14 | n
Cc1ccc(/C=N/NC(=O)CSc2nnc(-c3ccc(Cl)cc3)n2-c2ccc(Cl)cc2)o1 | n | n | n | 56 | n | n | 22 | 52 | n | n
Cc1[nH]c2ccccc2c1C(=O)COC(=O)C1CC(=O)N(Cc2ccccc2)C1 (centres undefined) | n | n | n | 70 | n | n | 31 | 53 | 13 | n
CC(C)N(O)C(=O)NC(C)(C)C | n | n | n | n | n | n | x | x | x | x
COc1cccc(-c2ccc(SCC(=O)c3ccccc3)nn2)c1 | n | n | n | n | n | n | x | x | x | x
CCN(CC)c1ccc(N2C(=O)C3CCCCC3C2=O)cc1[N+](=O)[O-] (centres undefined) | n | n | n | n | n | n | x | x | x | x
